According to ChEMBL document CHEMBL4196093, “Small-Molecule Activator of UNC-51-Like Kinase 1 (ULK1) That Induces Cytoprotective Autophagy for Parkinson's Disease Treatment” (J Med Chem, 2018):

How the values were obtained:
[1] = biological target: T1, Serine/threonine-protein kinase ULK1 (Homo sapiens) (UniProt O75385); test: Induction of ULK1-mediated autophagy in human SH-SY5Y cells at 1 uM after 6 hrs by MDC-staining based flow cytometric analysis relative to control; type: cell-based
T1 sequence (whole entry): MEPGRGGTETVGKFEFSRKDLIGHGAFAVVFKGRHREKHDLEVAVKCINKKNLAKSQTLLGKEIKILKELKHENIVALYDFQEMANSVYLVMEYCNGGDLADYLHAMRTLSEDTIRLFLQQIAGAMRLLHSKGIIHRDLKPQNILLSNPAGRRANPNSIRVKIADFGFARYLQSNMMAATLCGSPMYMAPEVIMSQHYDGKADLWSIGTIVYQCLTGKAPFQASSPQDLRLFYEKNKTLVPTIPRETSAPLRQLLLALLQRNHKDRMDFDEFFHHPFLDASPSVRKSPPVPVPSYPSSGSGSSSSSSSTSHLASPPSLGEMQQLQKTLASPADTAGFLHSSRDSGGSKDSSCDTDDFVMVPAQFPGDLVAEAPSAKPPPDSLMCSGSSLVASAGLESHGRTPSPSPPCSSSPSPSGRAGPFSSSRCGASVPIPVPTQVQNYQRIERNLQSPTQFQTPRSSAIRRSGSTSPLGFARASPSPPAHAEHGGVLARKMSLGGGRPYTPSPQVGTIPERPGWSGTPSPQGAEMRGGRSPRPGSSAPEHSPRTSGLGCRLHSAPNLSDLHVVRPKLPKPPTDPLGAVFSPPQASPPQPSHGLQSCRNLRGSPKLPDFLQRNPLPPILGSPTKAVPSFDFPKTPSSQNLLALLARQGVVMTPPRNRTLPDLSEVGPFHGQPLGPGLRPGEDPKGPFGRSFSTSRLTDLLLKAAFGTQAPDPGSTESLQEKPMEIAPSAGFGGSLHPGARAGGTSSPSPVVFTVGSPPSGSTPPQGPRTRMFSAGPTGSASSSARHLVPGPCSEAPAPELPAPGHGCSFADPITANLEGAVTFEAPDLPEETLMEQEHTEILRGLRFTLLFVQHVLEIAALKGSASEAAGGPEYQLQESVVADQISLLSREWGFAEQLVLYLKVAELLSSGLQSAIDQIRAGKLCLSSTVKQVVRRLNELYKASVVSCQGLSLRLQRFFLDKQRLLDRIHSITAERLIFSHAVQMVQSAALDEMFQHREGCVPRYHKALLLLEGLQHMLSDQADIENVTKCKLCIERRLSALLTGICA
Method in brief: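 Autophagy scored as percentage of MDC-positive SH-SY5Y cells by flow cytometry after 1 µM compound; mean ± SEM.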

[2] = biological target: T1, Serine/threonine-protein kinase ULK1 (Homo sapiens); test: Induction of human recombinant N-terminal GST tagged-ULK1 (1 to 649 residues) kinase activity expressed in baculovirus infected insect Sf9 cells at 100 nM using MBP as substrate after 60 mins by ADP-glo assay relative to (R)-2-(3-(3,5-Bis(trifluoromethyl)phenyl)thioureido)-N-(2,4-difluorophenyl)-2-phenylacetamide
Method in brief: (§1)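 Recombinant human ULK1 (10 ng) with MBP (0.1 µg/µl)/10 µM ATP and compound at 100 nM in 40 mM Tris pH 7.5, 20 mM MgCl2, 50 µM DTT, 0.1 mg/ml BSA. Incubated 60 min at room temperature; ADP-Glo luminescence read. Three independent experiments, mean ± SEM.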

[3] = biological target: T1, Serine/threonine-protein kinase ULK1 (Homo sapiens); test: Induction of human recombinant N-terminal GST tagged-ULK1 (1 to 649 residues) kinase activity expressed in baculovirus infected insect Sf9 cells at 100 nM using MBP as substrate after 60 mins by ADP-glo assay relative to control; method in brief: as §1
[4] = biological target: T2, Serine/threonine-protein kinase ULK1 (Homo sapiens, UniProt O75385); test: Induction of human recombinant N-terminal GST tagged-ULK1 (1 to 649 residues) kinase activity expressed in baculovirus infected insect Sf9 cells using MBP as substrate after 60 mins by ADP-glo assay
T2 sequence (O75385 whole entry): T1 sequence (whole entry)
Method in brief: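 ULK1 (10 ng) incubated with MBP (0.1 µg/µl)/10 µM ATP and a compound concentration series in Tris pH 7.5/MgCl2/DTT/BSA buffer for 60 min at room temperature. ADP-Glo luminescence read. EC50 derived from the curve; Emax normalized to maximal response of the reference activator.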

Activity [1] [%]	fold change (FC) [2]	Activity [3] [%]	EC50 [4] [nM]	Structure (SMILES)
30.1	0.742	202	40.8	O=C(Nc1ccc(F)cc1F)[C@H](NCCc1ccc(F)cc1)c1ccccc1
	0.324		263	Clc1ccc(CO[C@@H](Cn2ccnc2)c2ccc(Cl)cc2Cl)cc1
14.7	0.692	197	54.8	CN1CCN(CC(OC(=O)c2ccc3c(c2)OCO3)c2ccccc2)CC1 (stereo not drawn)
30.9		153		COc1ccc(NC(=O)N[C@@H](C(=O)N[C@H](C)c2cc(F)ccc2F)c2ccccc2)cc1
23.4		161		O=C(Nc1ccc(F)cc1F)[C@H](NCCc1cccc(F)c1)c1ccccc1
11.8		152		COc1ccc(N2CCN(CC(OC(=O)c3ccccc3F)c3ccccc3)CC2)cc1 (stereo not drawn)
16.8		144		Cc1ccccc1NC(=O)[C@H](NCCc1ccc2[nH]ccc2c1)c1ccccc1
43.6		227		O=C(Nc1ccc(C(F)(F)F)cc1)N[C@@H](C(=O)Nc1cc(F)ccc1F)c1ccccc1
6.56		149		CN1CCN(CC(OC(=O)c2ccccc2F)c2ccccc2)CC1 (stereo not drawn)
7.41		142		CN1CCN(CC(OC(=O)c2ccc(-c3ccccc3)cc2)c2ccccc2)CC1 (stereo not drawn)
36.2		179		Cc1ccccc1NC(=O)[C@H](NC(=S)Nc1ccccc1)c1ccccc1
36.8		30.4		Cc1ccccc1NC(=O)[C@H](NC(=O)Nc1ccccc1Cl)c1ccccc1
21		158		Cc1ccccc1NC(=O)[C@H](NCCc1ccc(O)cc1)c1ccccc1
32.9		178		C[C@@H](NC(=O)[C@H](NC(=S)Nc1cc(C(F)(F)F)cc(C(F)(F)F)c1)c1ccccc1)c1ccccc1
6.22		139		COc1ccc(CC(=O)OC(CN2CCN(C)CC2)c2ccccc2)cc1OC (stereo not drawn)
27.1		155		Cc1cccc(C)c1NC(=O)N[C@@H](C(=O)Nc1cccc(Br)c1)c1ccccc1
11		137		Cc1ccccc1NC(=O)[C@H](NCCc1cccc2ccccc12)c1ccccc1
27.9		152		COc1ccc(CCNC(=O)N[C@@H](C(=O)Nc2ccccc2Cl)c2ccccc2)cc1OC
43.1		205		Cc1ccccc1NC(=O)[C@H](NC(=S)Nc1cc(C(F)(F)F)cc(C(F)(F)F)c1)c1ccccc1
24.4		146		Cc1ccccc1NC(=O)[C@H](NC(=O)Nc1cccc2ccccc12)c1ccccc1
22.7		169		C[C@@H](NC(=O)[C@H](NC(=O)Nc1cccc(Cl)c1)c1ccccc1)c1ccccc1
28.2		171		O=C(Nc1ccc(F)cc1F)[C@H](NCCc1ccc(Br)cc1)c1ccccc1
